# Calls of active or inactive are those of the source. The calls are words filed in the database; no cut-off is given here.
# Columns and labels:
# A549 [1] = test: Induction of apoptosis in human A549 cells assessed as early apoptosis cells level at 2 times antiproliferative IC50 incubated for 24 hrs by Annexin V-FITC/propidium iodide double staining based flow cytometry (reference value: 0.116%); assay type: functional
# A549 [2] = test: Antitumor activity against human A549 cells xenografted in Balb/ca-nu mouse assessed as tumor growth inhibition at 2.5 to 10 mg/kg, iv dosed every 3 days for total of 7 dosing rounds measured after 20 days post dose; assay type: functional, organism-based
# Procedure, shortened: (§1)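 A549 xenograft in mice, dosed by tail vein injection every 3 days; vehicle saline plus 0.2% Tween 80. n = 8 per treatment group, 6 in the vehicle group. Mean ± SE.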
# A549 [3] = test: Antitumor activity against human A549 cells xenografted in Balb/ca-nu mouse assessed as tumor growth inhibition at 2.5 mg/kg, iv dosed every 3 days for total of 7 dosing rounds measured on day 12 after treatment; assay type: functional; conditions: read-out: TGI; procedure, shortened: as §1
# A549 [4] = test: Induction of apoptosis in human A549 cells assessed as necrosis cells level at 2 times antiproliferative IC50 incubated for 24 hrs by Annexin V-FITC/propidium iodide double staining based flow cytometry (reference value: 0.042%); assay type: functional
# A549 [5] = test: Antitumor activity against human A549 cells xenografted in Balb/ca-nu mouse assessed as tumor growth inhibition at 5 mg/kg, iv dosed every 3 days for total of 7 dosing rounds measured on day 12 after treatment; assay type: functional; conditions: read-out: TGI; procedure, shortened: as §1
# A549 [6] = test: Induction of apoptosis in human A549 cells assessed as necrosis cells level at IC50 incubated for 24 hrs by Annexin V-FITC/propidium iodide double staining based flow cytometry (reference value: 0.042%); assay type: functional
# A549 [7] = test: Antitumor activity against human A549 cells xenografted in Balb/ca-nu mouse assessed as tumor growth inhibition at 10 mg/kg, iv dosed every 3 days for total of 7 dosing rounds measured on day 20 after treatment; assay type: functional; conditions: read-out: TGI; procedure, shortened: as §1
# A549 [8] = test: Induction of apoptosis in human A549 cells assessed as early apoptosis cells level at IC50 incubated for 24 hrs by Annexin V-FITC/propidium iodide double staining based flow cytometry (reference value: 0.116%); assay type: functional
# A549 [9] = test: Antitumor activity against human A549 cells xenografted in Balb/ca-nu mouse assessed as tumor growth inhibition at 2.5 mg/kg, iv dosed every 3 days for total of 7 dosing rounds measured on day 20 after treatment; assay type: functional; conditions: read-out: TGI; procedure, shortened: as §1
# A549 [10] = test: Induction of apoptosis in human A549 cells assessed as late apoptosis cells level at IC50 incubated for 24 hrs by Annexin V-FITC/propidium iodide double staining based flow cytometry (reference value: 0.127%); assay type: functional
# A549 [11] = test: Induction of apoptosis in human A549 cells assessed as viable cells level at 0.5 times antiproliferative IC50 incubated for 24 hrs by Annexin V-FITC/propidium iodide double staining based flow cytometry (reference value: 99.7%); assay type: functional
# A549 [12] = test: Antitumor activity against human A549 cells xenografted in Balb/ca-nu mouse assessed as tumor growth inhibition at 5 mg/kg, iv dosed every 3 days for total of 7 dosing rounds measured on day 18 after treatment; assay type: functional; conditions: read-out: TGI; procedure, shortened: as §1
# A549 [13] = test: Antiproliferative activity against human A549 cells assessed as inhibition of cell proliferation incubated for 48 hrs by CCK8 assay; assay type: functional, cell-based; conditions: A549, 48 h
# Procedure, shortened: (§2)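 Human A549 lung, Hela cervical, Bel-7402 hepatocellular and MCF-7 breast cancer cells, plus mouse embryo fibroblast NIH3T3, tested for anti-proliferative activity by CCK-8 assay. For the matrine combination tests, the chalcone and matrine were used at a 1:1 molar ratio; values given as IC50.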
# A549 [14] = test: Induction of apoptosis in human A549 cells assessed as late apoptosis cells level at 2 times antiproliferative IC50 incubated for 24 hrs by Annexin V-FITC/propidium iodide double staining based flow cytometry (reference value: 0.127%); assay type: functional
# A549 [15] = test: Antitumor activity against human A549 cells xenografted in Balb/ca-nu mouse assessed as tumor growth inhibition at 5 mg/kg, iv dosed every 3 days for total of 7 dosing rounds measured on day 16 after treatment; assay type: functional; conditions: read-out: TGI; procedure, shortened: as §1
# A549 [16] = test: Antitumor activity against human A549 cells xenografted in Balb/ca-nu mouse assessed as tumor growth inhibition at 10 mg/kg, iv dosed every 3 days for total of 7 dosing rounds measured on day 10 after treatment; assay type: functional; conditions: read-out: TGI; procedure, shortened: as §1
# A549 [17] = test: Induction of apoptosis in human A549 cells assessed as viable cells level at 2 times antiproliferative IC50 incubated for 24 hrs by Annexin V-FITC/propidium iodide double staining based flow cytometry (reference value: 99.7%); assay type: functional
# A549 [18] = test: Induction of apoptosis in human A549 cells assessed as necrosis cells level at 0.5 times antiproliferative IC50 incubated for 24 hrs by Annexin V-FITC/propidium iodide double staining based flow cytometry (reference value: 0.042%); assay type: functional
# A549 [19] = test: Induction of apoptosis in human A549 cells incubated for 24 hrs by Annexin V-FITC/propidium iodide double staining based flow cytometry; assay type: functional, cell-based
# A549 [20] = test: Antitumor activity against human A549 cells xenografted in Balb/ca-nu mouse assessed as tumor growth inhibition at 2.5 mg/kg, iv dosed every 3 days for total of 7 dosing rounds measured on day 10 after treatment; assay type: functional; conditions: read-out: TGI; procedure, shortened: as §1
# HeLa = test: Antiproliferative activity against human HeLa cells assessed as inhibition of cell proliferation incubated for 48 hrs by CCK8 assay; assay type: functional, cell-based; procedure, shortened: as §2
# MCF7 = test: Antiproliferative activity against human MCF7 cells assessed as inhibition of cell proliferation incubated for 48 hrs by CCK8 assay; assay type: functional, cell-based; conditions: MCF7, 48 h; procedure, shortened: as §2
# A549 [21] = test: Induction of apoptosis in human A549 cells assessed as viable cells level at IC50 incubated for 24 hrs by Annexin V-FITC/propidium iodide double staining based flow cytometry (reference value: 99.7%); assay type: functional
# A549 [22] = test: Antitumor activity against human A549 cells xenografted in Balb/ca-nu mouse assessed as tumor growth inhibition at 5 mg/kg, iv dosed every 3 days for total of 7 dosing rounds measured on day 20 after treatment; assay type: functional; conditions: read-out: TGI; procedure, shortened: as §1
# A549 [23] = test: Antitumor activity against human A549 cells xenografted in Balb/ca-nu mouse assessed as tumor growth inhibition at 10 mg/kg, iv dosed every 3 days for total of 7 dosing rounds measured on day 8 after treatment; assay type: functional, organism-based; set-up: dose 10 mg/kg; procedure, shortened: as §1
# [24] = Antiproliferative activity against mouse NIH/3T3 cells assessed as inhibition of cell proliferation incubated for 48 hrs by CCK8 assay; assay type: cell-based; conditions: NIH3T3, 48 h; procedure, shortened: as §2
# A549 [25] = test: Antitumor activity against human A549 cells xenografted in Balb/ca-nu mouse assessed as tumor growth inhibition at 2.5 mg/kg, iv dosed every 3 days for total of 7 dosing rounds measured on day 14 after treatment; assay type: functional; conditions: read-out: TGI; procedure, shortened: as §1
# A549 [26] = test: Induction of apoptosis in human A549 cells assessed as early apoptosis cells level at 0.5 times antiproliferative IC50 incubated for 24 hrs by Annexin V-FITC/propidium iodide double staining based flow cytometry (reference value: 0.116%); assay type: functional
# A549 [27] = test: Antitumor activity against human A549 cells xenografted in Balb/ca-nu mouse assessed as tumor growth inhibition at 10 mg/kg, iv dosed every 3 days for total of 7 dosing rounds measured on day 18 after treatment; assay type: functional; conditions: read-out: TGI; procedure, shortened: as §1
# A549 [28] = test: Antitumor activity against human A549 cells xenografted in Balb/ca-nu mouse assessed as tumor growth inhibition at 10 mg/kg, iv dosed every 3 days for total of 7 dosing rounds measured on day 12 after treatment; assay type: functional; conditions: read-out: TGI; procedure, shortened: as §1
# A549 [29] = test: Induction of apoptosis in human A549 cells assessed as late apoptosis cells level at 0.5 times antiproliferative IC50 incubated for 24 hrs by Annexin V-FITC/propidium iodide double staining based flow cytometry (reference value: 0.127%); assay type: functional
compound,measurement,setting,value
O=C(/C=C/c1cccc(Cl)c1)c1ccc(OCc2cn([C@H]3CC(=O)N4C[C@@H]5CCCN6CCC[C@@H]([C@H]56)[C@H]4C3)nn2)cc1O,Activity,A549 [1],34.2%
same,TGI,A549 [2],Dose-dependent effect
same,inhibition in vivo at 2.5 mg/kg,A549 [3],12.2%
same,Activity,A549 [4],2.57%
same,inhibition in vivo at 5 mg/kg,A549 [5],34.8%
same,Activity,A549 [6],4.95%
same,inhibition in vivo at 10 mg/kg,A549 [7],89.6%
same,Activity,A549 [8],31.1%
same,inhibition in vivo at 2.5 mg/kg,A549 [9],43.9%
same,Activity,A549 [10],16.2%
same,Activity,A549 [11],57.9%
same,inhibition in vivo at 5 mg/kg,A549 [12],60.5%
same,IC50,A549 [13],5.01 µM
same,Activity,A549 [14],33.1%
same,inhibition in vivo at 5 mg/kg,A549 [15],54.9%
same,inhibition in vivo at 10 mg/kg,A549 [16],60.5%
same,Activity,A549 [17],30.1%
same,Activity,A549 [18],5.99%
same,Activity,A549 [19],Dose-dependent effect
same,inhibition in vivo at 2.5 mg/kg,A549 [20],5.4%
same,IC50,HeLa,7.31 µM
same,IC50,MCF7,6.25 µM
same,Activity,A549 [21],47.7%
same,inhibition in vivo at 5 mg/kg,A549 [22],64.8%
same,TGI,A549 [23],Active
same,IC50,[24],39.2 µM
same,inhibition in vivo at 2.5 mg/kg,A549 [25],23.3%
same,Activity,A549 [26],19.8%
same,inhibition in vivo at 10 mg/kg,A549 [27],86.9%
same,inhibition in vivo at 10 mg/kg,A549 [28],70.9%
same,Activity,A549 [29],16.3%

# — ChEMBL document CHEMBL3425481, “Design, synthesis and anticancer activity of matrine-1H-1,2,3-triazole-chalcone conjugates” (Bioorg Med Chem Lett, 2015)
